# Data reported in ChEMBL document CHEMBL1154907, “Synthesis and preclinical evaluations of 2-(2-fluorophenyl)-6,7-methylenedioxyquinolin-4-one monosodium phosphate (CHM-1-P-Na) as a potent antitumor agent” (J Med Chem, 2010).
# Active and inactive are the calls of the source. The rule behind the calls is not given here.
# Columns and labels:
# [1] = system: SK-OV-3; test: Cell cycle arrest in human SKOV3 cells assessed as increase in accumulation at G2/M phase at 10 uM after 36 hrs by propidium iodide-based flow cytometry; assay type: functional
# Summary of the method: (§1)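 SKOV-3 cells (DMEM/F-12, 10% fetal calf serum) treated with 10 μM for 6, 12, 24, 36 or 48 h; trypsinized, PBS-washed, fixed in 70% ice-cold ethanol overnight at -20 °C, RNase A treated, propidium iodide stained; DNA content by flow cytometry, phase percentages and hypodiploid fraction scored.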
# [2] = system: OVCAR-5; test: Growth inhibition of human OVCAR5 cells by SRB assay; assay type: functional
# Summary of the method: (§2)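 Human cancer cell panel; five concentrations from 10^-4 to 10^-8 M; growth measured by sulforhodamine B colorimetric method; GI50, TGI and LC50 derived from computer-analysed dose-response curves.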
# [3] = system: DU-145; test: Growth inhibition of human DU145 cells by SRB assay; assay type: functional; summary of the method: as §2
# [4] = system: SK-OV-3; test: Cell cycle arrest in human SKOV3 cells assessed as decrease in accumulation at G0/G1 phase at 10 uM after 36 hrs by propidium iodide-based flow cytometry; assay type: functional; summary of the method: as §1
# [5] = target: MAO-A (Homo sapiens, UniProt P21397); test: Inhibition of human MAO-A at 10 uM by enzyme assay
# MAO-A, sequence (P21397 whole entry): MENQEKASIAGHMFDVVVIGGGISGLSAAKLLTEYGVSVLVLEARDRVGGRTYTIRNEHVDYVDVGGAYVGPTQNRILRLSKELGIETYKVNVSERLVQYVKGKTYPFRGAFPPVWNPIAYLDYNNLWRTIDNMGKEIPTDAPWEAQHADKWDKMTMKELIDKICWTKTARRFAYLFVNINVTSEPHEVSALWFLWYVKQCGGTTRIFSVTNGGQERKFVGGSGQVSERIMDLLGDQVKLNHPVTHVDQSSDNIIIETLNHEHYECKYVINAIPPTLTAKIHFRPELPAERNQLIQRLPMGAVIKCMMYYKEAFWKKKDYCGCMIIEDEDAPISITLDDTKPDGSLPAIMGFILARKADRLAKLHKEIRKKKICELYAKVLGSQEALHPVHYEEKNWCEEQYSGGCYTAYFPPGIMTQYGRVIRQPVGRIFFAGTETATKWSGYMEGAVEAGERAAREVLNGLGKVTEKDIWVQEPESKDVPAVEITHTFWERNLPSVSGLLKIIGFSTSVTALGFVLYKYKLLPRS
# Summary of the method: (§3)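 Commercial spectrum screen of enzyme assays under standard protocols; percent inhibition tested at 10 μM; IC50 determined for targets showing significant inhibition at that concentration; SEM given where multiple independent determinations.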
# [6] = system: NCI-H226; test: Growth inhibition of human NCI-H226 cells by SRB assay; assay type: functional; summary of the method: as §2
# [7] = system: SF-539; test: Growth inhibition of human SF539 cells by SRB assay; assay type: functional
# Summary of the method: (§4)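 Cancer cell panel; growth measured by sulforhodamine B colorimetric method across five concentrations from 10^-4 to 10^-8 M; GI50, TGI and LC50 derived from computer-analysed dose-response curves.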
# [8] = system: HCT-15; test: Growth inhibition of human HCT15 cells by SRB assay; assay type: functional; summary of the method: as §2
# [9] = system: OVCAR-4; test: Growth inhibition of human OVCAR4 cells by SRB assay; assay type: functional; summary of the method: as §2
# [10] = Tmax in CD1 mouse at 10 mg/kg, ip; assay type: ADME, organism-based; set-up: dose 10 mg/kg, route intraperitoneal; settings: in vivo
# Summary of the method: (§5)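 Male CD-1 (Crl.) mice, 22-24 g, single 10 mg/kg ip bolus of parent drug in cremophor/DMSO/saline (20/5/75, v/v; 2 mg/mL, 5 mL/kg). Blood sampled at 0, 5, 15, 30 min, 1, 1.5, 2, 4, 6, 9, 24, 27 h, three mice per time point. Plasma extracted with acetonitrile, analysed by LC-MS/MS. Parameters calculated from mean plasma concentrations.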
# [11] = system: SF-295; test: Growth inhibition of human SF295 cells by SRB assay; assay type: functional; summary of the method: as §4
# [12] = system: MKN-74; test: Growth inhibition of human MKN74 cells by SRB assay; assay type: functional; summary of the method: as §2
# [13] = system: St-4; test: Growth inhibition of human St-4 cells by SRB assay; assay type: functional; summary of the method: as §4
# [14] = Half life in CD1 mouse at 10 mg/kg, ip; assay type: ADME, organism-based; set-up: dose 10 mg/kg, route intraperitoneal; settings: in vivo; summary of the method: as §5
# [15] = target: Cathepsin E (Homo sapiens) (UniProt P14091); test: Inhibition of human cathepsin E at 10 uM by enzyme assay; summary of the method: as §3
# Cathepsin E (Homo sapiens), sequence (P14091 whole entry): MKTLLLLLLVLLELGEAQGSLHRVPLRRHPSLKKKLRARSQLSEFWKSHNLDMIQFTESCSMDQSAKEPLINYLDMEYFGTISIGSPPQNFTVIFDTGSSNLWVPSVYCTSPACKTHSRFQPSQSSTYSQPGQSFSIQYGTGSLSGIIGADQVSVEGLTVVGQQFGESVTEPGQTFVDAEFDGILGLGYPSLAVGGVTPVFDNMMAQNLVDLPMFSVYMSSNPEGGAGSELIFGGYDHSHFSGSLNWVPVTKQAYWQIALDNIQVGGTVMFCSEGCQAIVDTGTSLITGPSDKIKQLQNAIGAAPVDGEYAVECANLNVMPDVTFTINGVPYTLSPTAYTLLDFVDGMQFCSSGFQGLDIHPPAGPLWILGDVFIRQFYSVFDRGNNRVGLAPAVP
# [16] = system: PC-3; test: Growth inhibition of human PC3 cells by SRB assay; assay type: functional; summary of the method: as §2
# [17] = system: HT-29; test: Growth inhibition of human HT-29 cells by SRB assay; assay type: functional; summary of the method: as §2
# [18] = system: A549; test: Growth inhibition of human A549 cells by SRB assay; assay type: functional; summary of the method: as §2
# [19] = Mean residence time in CD1 mouse at 10 mg/kg, ip; assay type: ADME, organism-based; set-up: dose 10 mg/kg, route intraperitoneal; settings: in vivo; summary of the method: as §5
# [20] = Solubility in water; assay type: physicochemical; settings: buffer
# [21] = system: SK-OV-3; test: Cell cycle arrest in human SKOV3 cells assessed as increase in accumulation of hypodiploid cells at 10 uM after 48 hrs by propidium iodide-based flow cytometry; assay type: functional; summary of the method: as §1
# [22] = system: SK-OV-3; test: Cell cycle arrest in human SKOV3 cells assessed as accumulation of cells with G2/M DNA at 10 uM after 36 hrs by propidium iodide-based flow cytometry; assay type: functional; summary of the method: as §1
# [23] = system: NCI-H460; test: Growth inhibition of human NCI-H460 cells by SRB assay; assay type: functional; summary of the method: as §2
# [24] = system: ACHN; test: Growth inhibition of human ACHN cells by SRB assay; assay type: functional; summary of the method: as §2
# [25] = system: SNB-78; test: Growth inhibition of human SNB78 cells by SRB assay; assay type: functional; summary of the method: as §4
# [26] = target: Cathepsin D (Homo sapiens) (UniProt P07339); test: Inhibition of human cathepsin D at 10 uM by enzyme assay; summary of the method: as §3
# Cathepsin D (Homo sapiens), sequence (P07339 65-162 limits assumed): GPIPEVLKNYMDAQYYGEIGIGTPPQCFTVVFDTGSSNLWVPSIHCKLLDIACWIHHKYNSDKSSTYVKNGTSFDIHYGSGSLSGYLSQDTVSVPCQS
# Cathepsin D (Homo sapiens), sequence (P07339 169-412 limits assumed): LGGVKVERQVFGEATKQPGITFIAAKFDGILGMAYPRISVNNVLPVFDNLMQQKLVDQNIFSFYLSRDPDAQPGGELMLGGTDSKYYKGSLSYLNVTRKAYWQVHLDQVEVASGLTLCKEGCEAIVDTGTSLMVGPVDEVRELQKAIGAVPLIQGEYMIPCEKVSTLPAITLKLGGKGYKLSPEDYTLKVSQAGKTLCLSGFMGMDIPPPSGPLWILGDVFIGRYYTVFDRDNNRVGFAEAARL
# [27] = system: DMS-273; test: Growth inhibition of human DMS273 cells by SRB assay; assay type: functional; summary of the method: as §2
# [28] = system: SK-OV-3; test: Growth inhibition of human SKOV3 cells by SRB assay; assay type: functional; summary of the method: as §4
# [29] = Growth inhibition of human BSY1 cells by SRB assay; assay type: functional, BSY-1; summary of the method: as §2
# [30] = target: Cathepsin S (Homo sapiens) (UniProt P25774); test: Inhibition of human cathepsin S at 10 uM by enzyme assay; summary of the method: as §3
# Cathepsin S (Homo sapiens), sequence (P25774 115-331 limits assumed): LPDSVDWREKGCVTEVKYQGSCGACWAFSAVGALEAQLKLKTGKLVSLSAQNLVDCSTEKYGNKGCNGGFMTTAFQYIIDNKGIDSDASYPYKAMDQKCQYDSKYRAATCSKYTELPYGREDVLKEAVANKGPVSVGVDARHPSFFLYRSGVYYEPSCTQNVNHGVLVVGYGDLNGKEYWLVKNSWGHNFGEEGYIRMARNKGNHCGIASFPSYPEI
# [31] = AUC (0 to infinity) in CD1 mouse at 10 mg/kg, ip; assay type: ADME, organism-based; set-up: dose 10 mg/kg, route intraperitoneal, time infinity; settings: plasma
# Summary of the method: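 Male CD-1 (Crl.) mice (22-24 g), single 10 mg/kg dose. Prodrug in 9% NaHCO3/water (1 mg/mL) given iv by tail vein or po by gavage after 4 h fast; parent given ip in cremophor/DMSO/saline 20/5/75 (2 mg/mL). Plasma sampled to 27 h, three mice per time point, acetonitrile precipitation, LC-MS/MS (ESI positive); parameters from mean plasma concentrations.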
# [32] = target: Glutamate decarboxylase (Clostridium perfringens (strain 13 / Type A)) (UniProt Q8XIQ6); test: Inhibition of Clostridium perfringens glutamate decarboxylase at 10 uM by enzyme assay
# Summary of the method: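 Single-concentration screen at 10 μM in a contract enzyme assay panel run under standard protocols. Read-out is percent inhibition of the enzyme.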
# [33] = system: LOX IMVI; test: Growth inhibition of human LOXIMVI cells by SRB assay; assay type: functional; summary of the method: as §2
# [34] = read-out: pLC50 (the source's name) (converted)
structure (smiles),measurement,setting,value
O=c1cc(-c2ccccc2F)[nH]c2cc3c(cc12)OCO3,Activity,[1],Active
same,GI50,[2]; OVCAR-5,813 nM
same,CC50,"[2]; OVCAR-5, read-out: pLC50 (converted)",> 100000 nM
same,TGI,"[2]; OVCAR-5, read-out: pTGI",> 100000 nM
same,GI50,[3]; DU-145,50.1 nM
same,CC50,"[3]; DU-145, read-out: pLC50 (converted)",> 100000 nM
same,TGI,"[3]; DU-145, read-out: pTGI (converted)",562 nM
same,Activity,[4],Active
same,inhibition at 10 µM,[5],52%
same,GI50,[6]; NCI-H226,355 nM
same,CC50,"[6]; NCI-H226, read-out: pLC50 (converted)",> 100000 nM
same,TGI,"[6]; NCI-H226, read-out: pTGI",> 100000 nM
same,GI50,[7],120 nM
same,CC50,[7]; [34],89100 nM
same,TGI,[7]; read-out: pTGI (converted),501 nM
same,GI50,[8]; HCT-15,50.1 nM
same,CC50,"[8]; HCT-15, read-out: pLC50 (converted)",> 100000 nM
same,TGI,"[8]; HCT-15, read-out: pTGI",> 100000 nM
same,GI50,[9],28.2 nM
same,CC50,[9]; [34],513 nM
same,TGI,[9]; read-out: pTGI (converted),64.6 nM
same,Tmax,[10],0.3 h
same,GI50,[11]; SF-295,115 nM
same,CC50,"[11]; SF-295, read-out: pLC50 (converted)",> 100000 nM
same,TGI,"[11]; SF-295, read-out: pTGI (converted)",52500 nM
same,GI50,[12]; MKN-74,162 nM
same,CC50,"[12]; MKN-74, read-out: pLC50 (converted)",> 100000 nM
same,TGI,"[12]; MKN-74, read-out: pTGI (converted)",871 nM
same,GI50,[13]; St-4,6610 nM
same,CC50,"[13]; St-4, read-out: pLC50 (converted)",> 100000 nM
same,TGI,"[13]; St-4, read-out: pTGI (converted)",93300 nM
same,half-life,[14],7.3 h
same,inhibition,[15],12%
same,GI50,[16]; PC-3,75.9 nM
same,CC50,"[16]; PC-3, read-out: pLC50 (converted)",> 100000 nM
same,TGI,"[16]; PC-3, read-out: pTGI",> 100000 nM
same,GI50,[17]; HT-29,309 nM
same,CC50,"[17]; HT-29, read-out: pLC50 (converted)",> 100000 nM
same,TGI,"[17]; HT-29, read-out: pTGI (converted)",1200 nM
same,GI50,[18]; A549,692 nM
same,CC50,"[18]; A549, read-out: pLC50 (converted)",> 100000 nM
same,TGI,"[18]; A549, read-out: pTGI",> 100000 nM
same,MRT,[19],7.3 h
same,solubility,[20],0.013 µg/mL
same,Activity,[21],Active
same,Activity,[22],Active
same,GI50,"[23]; NCI-H460, read-out: pGI50 (converted)",> 100000 nM
same,CC50,"[23]; NCI-H460, read-out: pLC50 (converted)",> 100000 nM
same,TGI,"[23]; NCI-H460, read-out: pTGI",> 100000 nM
same,GI50,[24],389 nM
same,CC50,[24]; read-out: pLC50 (converted),> 100000 nM
same,TGI,[24]; read-out: pTGI,> 100000 nM
same,GI50,[25]; SNB-78,219 nM
same,CC50,"[25]; SNB-78, read-out: pLC50 (converted)",> 100000 nM
same,TGI,"[25]; SNB-78, read-out: pTGI (converted)",12000 nM
same,inhibition,[26],27%
same,GI50,[27]; DMS-273,56.2 nM
same,CC50,"[27]; DMS-273, read-out: pLC50 (converted)",> 100000 nM
same,TGI,"[27]; DMS-273, read-out: pTGI",> 100000 nM
same,GI50,[28],85.1 nM
same,CC50,[28]; [34],63100 nM
same,TGI,[28]; read-out: pTGI (converted),501 nM
same,GI50,[29]; BSY-1,324 nM
same,CC50,"[29]; BSY-1, read-out: pLC50 (converted)",> 100000 nM
same,TGI,"[29]; BSY-1, read-out: pTGI (converted)",13200 nM
same,inhibition,[30],1%
same,AUC(0-inf),[31],417 ng·h/mL
same,inhibition,[32],66%
same,GI50,[33],123 nM
same,CC50,[33]; read-out: pLC50 (converted),> 100000 nM
same,TGI,[33]; read-out: pTGI (converted),676 nM
